Test results published in paper PMC5267326 (Chemical Science, 2015).

Tests used:
[1] = cited from earlier work
[2] = system: FGF2 binding to cell surface heparan sulfate (wild-type CHO cells); assay: Inhibition of FGF2 binding to cell surface HS on wild-type CHO cells; conditions: for IC50: read-out: IC50 against FGF2 binding, biotinylated FGF2 2.5 nM, on ice, mean ± SD of n = 3–4; for inhibition of FGF2 binding (in words): up to 100 μM
Procedure, shortened: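 Wild-type CHO cells grown to confluence in F12/10% FBS, lifted enzyme-free and washed in PBS. Pre-incubated with test compound in PBS/0.1% BSA for 10 min on ice. Biotinylated FGF2 (2.5 nM) added for 30 min on ice. After washing, detected with streptavidin-PE-Cy5 or streptavidin-Cy5 by flow cytometry as geometric mean fluorescence. Expressed as % of binding without compound and plotted against concentration.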

[3] = system: soluble RAGE (sRAGE) binding to cell surface HS; assay: Inhibition of sRAGE binding to cell surface HS on CHO cells; conditions: for sRAGE binding inhibition at 10 μM (in words): 10 μM compound, cell surface HS
Procedure, shortened: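 CHO cells lifted enzyme-free and washed in PBS. Test compound at 10 μM pre-incubated in PBS/0.1% BSA for 10 min on ice. Biotinylated sRAGE (2 μg mL−1) added for 1 h on ice. After washing, bound protein detected with streptavidin-PE-Cy5 or streptavidin-Cy5 by flow cytometry as geometric mean fluorescence. Reported relative to no-compound binding, means ± SD.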

[4] = In vivo neutralization of fondaparinux in mice; conditions: fondaparinux 0.5 mg kg^–1 s.c., 16 mg kg^–1 i.v.
Procedure, shortened: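 Wild-type mice (8 weeks, ~20–30 g), n = 3 per group. Baseline tail bleed 30 min before dosing. Fondaparinux 0.5 mg kg−1 in PBS given s.c. After 10 min, tail-vein i.v. dosing of test compound (16 mg kg−1, DMSO–water), DMSO–H2O vehicle or protamine (16 mg kg−1, PBS). Blood drawn 5 min later into 3.2% citrate. Plasma anti-FXa colorimetric assay (405 nm) read against a calibration curve. Means ± SD.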

Row | Compound | IC50 [2] | sRAGE binding inhibition at 10 μM (in words) [3] | also measured
1 | Nc1ccnc2ccccc12 [4-aminoquinoline] |  |  | pKa of the protonated form [1]: ~8.5
2 | CC(=O)Nc1ccc2nc(C)cc(N)c2c1 [Acetyl-hemisurfen (3), 6-acetamido-4-aminoquinaldine] | > 100 µM | no inhibitory activity | inhibition of FGF2 binding (in words) [2]: did not inhibit; IC50 ([3]; read-out: IC50 inhibition of sRAGE binding to HS, CHO cells, biotinylated sRAGE 2 μg mL^–1): > 100 µM
3 | Cc1ccc2cc(NC(=O)Nc3ccc4nc(C)ccc4c3)ccc2n1 [Deaminated surfen (6), 1,3-Bis(2-methylquinolin-6-yl)urea] | > 100 µM | no inhibitory activity | 
4 | Cc1cc(N)c2cc(NC(N)=O)ccc2n1 [Hemisurfen (2), 4-Amino-2-methyl-6-quinolyl-urea] | > 100 µM | no inhibitory activity | inhibition of FGF2 binding (in words) [2]: did not inhibit
5 | COc1cc(C)nc2ccc(NC(=O)Nc3ccc4nc(C)cc(OC)c4c3)cc12 [Methoxy surfen (5), 1,3-bis(4-methoxy-2-methyl-quinolin-6-yl)urea] | > 100 µM |  | 
6 | Cc1cc(N)c2cc(NC(=S)Nc3ccc4nc(C)cc(N)c4c3)ccc2n1 [Thio surfen (4), N,N′-bis-(4-amino-2-methyl-6-quinolyl)-thiourea] | 8 ± 0.2 µM |  | 
7 | protamine |  |  | neutralizing fondaparinux in vivo (in words) [4]: ineffective
